Experiment [1] has as its target T1, Fatty-acid amide hydrolase 1 (Homo sapiens) (UniProt O00519).
T1 sequence (whole entry): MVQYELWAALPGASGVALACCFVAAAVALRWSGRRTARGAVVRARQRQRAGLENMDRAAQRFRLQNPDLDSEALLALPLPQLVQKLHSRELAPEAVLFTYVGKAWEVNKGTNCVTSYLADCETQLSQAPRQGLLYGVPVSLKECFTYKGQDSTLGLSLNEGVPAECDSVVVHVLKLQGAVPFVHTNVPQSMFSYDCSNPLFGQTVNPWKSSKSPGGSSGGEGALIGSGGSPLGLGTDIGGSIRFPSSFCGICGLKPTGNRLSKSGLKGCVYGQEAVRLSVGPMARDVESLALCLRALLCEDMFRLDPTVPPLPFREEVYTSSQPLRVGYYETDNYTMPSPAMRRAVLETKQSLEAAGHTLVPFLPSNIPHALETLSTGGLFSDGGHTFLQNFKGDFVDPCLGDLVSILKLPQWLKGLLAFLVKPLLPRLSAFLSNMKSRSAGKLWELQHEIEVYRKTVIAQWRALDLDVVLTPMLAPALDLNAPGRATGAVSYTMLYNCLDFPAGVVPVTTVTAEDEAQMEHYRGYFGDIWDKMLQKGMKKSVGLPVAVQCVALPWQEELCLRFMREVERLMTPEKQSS
As to the kind of experiment: Inhibition of human recombinant FAAH expressed in COS7 cells using anandamide as substrate assessed as remaining activity at 10 uM. The conditions noted are these: COS-7. Type of experiment: cell-based. Summed up:
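Membranes of COS-7 cells transiently overexpressing human FAAH, 1 ug protein per incubation, with 20 uM anandamide substrate including 10 nM 3H-anandamide tracer. Test compound at 10 uM. Remaining activity expressed as % of control, given as range, n = 2.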

The target of experiment [2] is T2, Monoglyceride lipase (Homo sapiens) (UniProt Q99685).
T2 sequence (whole entry): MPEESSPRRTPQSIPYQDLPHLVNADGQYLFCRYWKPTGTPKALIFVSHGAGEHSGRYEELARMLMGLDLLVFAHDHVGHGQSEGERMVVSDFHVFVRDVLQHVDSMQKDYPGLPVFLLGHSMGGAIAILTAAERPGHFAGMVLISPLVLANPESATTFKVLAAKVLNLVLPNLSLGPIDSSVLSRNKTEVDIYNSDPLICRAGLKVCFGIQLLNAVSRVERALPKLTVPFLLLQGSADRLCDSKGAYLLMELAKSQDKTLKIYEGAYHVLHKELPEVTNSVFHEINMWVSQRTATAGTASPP
As to the kind of experiment: Inhibition of human recombinant MAGL expressed in HEK293 cells using 2-AG as substrate assessed as remaining activity at 10 uM. Summed up:
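Lysates of HEK293 cells transiently overexpressing human MAGL, 2.5 ug protein per incubation, with 50 uM 2-AG substrate. Test compound at 10 uM. Remaining activity expressed as % of control, given as range, n = 2.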

A further experiment addresses T3, Monoglyceride lipase (Homo sapiens, UniProt Q99685).
T3 sequence (Q99685 whole entry): T2 sequence (whole entry)
As to the kind of experiment: Inhibition of human recombinant MAGL expressed in HEK293 cells using 2-AG as substrate. The class given is cell-based. In outline:
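Lysates of HEK293 cells transiently overexpressing human recombinant MAGL, 2.5 ug protein per incubation. 2-AG substrate at 50 uM.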

The target in experiment [3] is T4, Fatty-acid amide hydrolase 1 (Homo sapiens, UniProt O00519).
T4 sequence (O00519 whole entry): T1 sequence (whole entry)
As to the kind of experiment: Inhibition of human recombinant FAAH expressed in COS7 cells using anandamide as substrate. Type of experiment: cell-based, COS-7. Summed up: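 Membranes of COS-7 cells transiently overexpressing human recombinant FAAH, 1 ug protein per incubation. Anandamide substrate at 20 uM, including 10 nM 3H-anandamide tracer (specific activity 60 […]/mmol).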

The species entered for the next experiment is Homo sapiens. As to the kind of experiment: Selectivity ratio of IC50 for human recombinant FAAH to IC50 for human recombinant MAGL.

The values that follow come from ChEMBL document CHEMBL3352117, “Piperazine and piperidine carboxamides and carbamates as inhibitors of fatty acid amide hydrolase (FAAH) and monoacylglycerol lipase (MAGL)” (Bioorg Med Chem, 2014).

On to `O=C(Oc1ccc([N+](=O)[O-])cc1)N1CCC(=C(c2ccc3c(c2)OCO3)c2ccc3c(c2)OCO3)CC1`, for which the figures for the Activity in experiment [1] and in experiment [2] were 89% and 85%, respectively.

`O=C(N1CCN(Cc2ccc(Oc3ccccc3)cc2)CC1)n1ccnc1`: the IC50 at Monoglyceride lipase (read-out: IC50) is 0.66 µM; in experiment [3] (read-out: IC50), 0.0034 µM; in experiment [3] (read-out: pIC50 (converted)) it was 0.0174 µM.

In the case of `O=C(N1CCN(c2ccccc2)CC1)n1nnc2cccnc21`, the IC50 at Monoglyceride lipase (read-out: IC50) is 0.275 µM; in experiment [3] (read-out: IC50), 0.011 µM; in experiment [3] (read-out: pIC50 (converted)), 0.0112 µM.

In the case of `O=C(N1CCN(Cc2cccc(Oc3ccccc3)c2)CC1)n1cncn1`, in the experiment listed under Homo sapiens, the Ratio IC50 is 4.5. In addition, the IC50 on Monoglyceride lipase (read-out: IC50) was 0.0006 µM; in experiment [3] (read-out: IC50), 0.0027 µM; in experiment [3] (read-out: pIC50 (converted)), 0.00269 µM.

For the compound `O=C(N1CCN(C(c2ccc(F)cc2)c2ccc(F)cc2)CC1)n1cncn1`, the IC50 on Monoglyceride lipase (read-out: IC50) is 0.0009 µM; in experiment [3] (read-out: IC50) it was 0.282 µM; in experiment [3] (read-out: pIC50 (converted)) it was 0.282 µM.

As for `COc1ccc(NC(=O)N2CCN(Cc3cccc(Oc4ccccc4)c3)CC2)cc1`, the Activity came out at 56% in experiment [1] and 78% in experiment [2].

For `O=C(OCc1ccccc1)N1CCC(C(O)(c2ccc3c(c2)OCO3)c2ccc3c(c2)OCO3)CC1`, the Activity in experiment [1] and in experiment [2] was 92% in each case.

Regarding `O=C(Nc1ccccc1)N1CCN(Cc2cccc(Oc3ccccc3)c2)CC1`, the IC50 in experiment [3] (read-out: IC50) and in experiment [3] (read-out: pIC50 (converted)) was 3.02 µM in each case. Besides, the Activity in experiment [2] came to 98%.

Turning to `O=C(Nc1ccccn1)N1CCN(C(c2ccccc2)c2ccccc2)CC1`, the Activity in experiment [1] amounted to 87%; in experiment [2], 94%.

Take `O=C(Oc1ccc([N+](=O)[O-])cc1)N1CCN(Cc2ccc(Oc3ccccc3)cc2)CC1`: the IC50 at Monoglyceride lipase (read-out: IC50) turned out to be 1.1 µM. The Activity in experiment [1] came out at 43%.

Regarding `O=C(N1CCN(C(c2ccccc2)c2ccccc2)CC1)n1ccnc1`, the IC50 was 2.3 µM in experiment [3] (read-out: IC50) and 2.29 µM in experiment [3] (read-out: pIC50 (converted)). Besides, the Activity in experiment [2] was determined as 51%.

For `O=C(N1CCN(Cc2cccc(Oc3ccccc3)c2)CC1)n1nnc2cccnc21`, the Ratio IC50 in the experiment filed under Homo sapiens is 4. The IC50 at Monoglyceride lipase (read-out: IC50) is 0.0055 µM; in experiment [3] (read-out: IC50) it was 0.023 µM; in experiment [3] (read-out: pIC50 (converted)) it was 0.0229 µM.

As to `O=C(N1CCN(Cc2cccc(Oc3ccccc3)c2)CC1)n1nnc2ccccc21`, the Ratio IC50 in the experiment listed under Homo sapiens came out at 10. The IC50 is 0.0078 µM at Monoglyceride lipase (read-out: IC50), 0.089 µM in experiment [3] (read-out: IC50) and 0.0891 µM in experiment [3] (read-out: pIC50 (converted)).

Consider `O=C(Nc1ccc(C(F)(F)F)cc1)N1CCN(C(c2ccccc2)c2ccccc2)CC1`, for which the Activity in experiment [1] was found to be 86%; in experiment [2] it was 96%.

For the compound `O=C(Oc1ccc([N+](=O)[O-])cc1)N1CCN(C(c2ccccc2)c2ccccc2)CC1`, the IC50 on Monoglyceride lipase (read-out: IC50) was found to be 0.257 µM. Moreover, the Activity in experiment [1] amounted to 86%.

Regarding `O=C(Nc1cccnc1)N1CCN(C(c2ccccc2)c2ccccc2)CC1`, the Activity in experiment [1] amounted to 87%; in experiment [2], 101%.

`O=C(N1CCC(C(O)(c2ccc3c(c2)OCO3)c2ccc3c(c2)OCO3)CC1)n1cncn1`: the Ratio IC50 in the experiment listed under Homo sapiens stood at 2320. For the same compound, the results for the IC50 (on Monoglyceride lipase (read-out: pIC50 (converted)); in experiment [3] (read-out: IC50); in experiment [3] (read-out: pIC50 (converted))) were 0.000692 µM, 1.62 µM and 1.62 µM, respectively.

`CCCCc1ccc(NC(=O)N2CCN(C(c3ccccc3)c3ccccc3)CC2)cc1`: the Activity in experiment [1] was found to be 84%; in experiment [2], 92%.

For `O=C(N1CCN(C(c2ccccc2)c2ccccc2)CC1)n1cnc(-c2ccccc2)c1`, the Activity turned out to be 62% in experiment [1] and 93% in experiment [2].

As for `O=C(N1CCN(Cc2cccc(Oc3ccccc3)c2)CC1)n1ccnc1`, the IC50 on Monoglyceride lipase (read-out: IC50) is 2.84 µM; in experiment [3] (read-out: IC50), 0.015 µM; in experiment [3] (read-out: pIC50 (converted)), 0.0155 µM.

With `O=C(Nc1ccccc1)N1CCN(C(c2ccccc2)c2ccccc2)CC1`, the Activity in experiment [1] was determined as 88%; in experiment [2], 62%.

For the compound `O=C(OCC(Cl)(Cl)Cl)N1CCC(C(O)(c2ccc3c(c2)OCO3)c2ccc3c(c2)OCO3)CC1`, the Activity in experiment [1] was 90%; in experiment [2] it was 89%.

As to `O=C(Nc1ccc([N+](=O)[O-])cc1)N1CCN(C(c2ccccc2)c2ccccc2)CC1`, the Activity in experiment [1] amounted to 84%; in experiment [2], 58%.

For the compound `O=C(Oc1ccc([N+](=O)[O-])cc1)N1CCC(C(c2ccc3c(c2)OCO3)c2ccc3c(c2)OCO3)CC1`, at Monoglyceride lipase (read-out: IC50), the IC50 worked out at 0.042 µM. Moreover, the Activity in experiment [1] turned out to be 88%.

`O=C(N1CCN(C(c2ccccc2)c2ccccc2)CC1)n1cncn1`: the IC50 was 0.0013 µM on Monoglyceride lipase (read-out: IC50), 0.452 µM in experiment [3] (read-out: IC50) and 0.447 µM in experiment [3] (read-out: pIC50 (converted)).

Regarding `O=C(Oc1ccc([N+](=O)[O-])cc1)N1CCN(C(c2ccc(F)cc2)c2ccc(F)cc2)CC1`, the IC50 on Monoglyceride lipase (read-out: IC50) was 0.347 µM. Further, the Activity in experiment [1] was found to be 85%.

Regarding `O=C(Nc1ccc([N+](=O)[O-])cc1)N1CCN(Cc2cccc(Oc3ccccc3)c2)CC1`, the Activity in experiment [1] is 98%; in experiment [2] it was 102%.

Consider `CCOC(=O)N1CCN(C(=O)n2cncn2)CC1`, for which the results for the IC50 (on Monoglyceride lipase (read-out: IC50); in experiment [3] (read-out: IC50); in experiment [3] (read-out: pIC50 (converted))) were 1.66 µM, 0.141 µM and 0.141 µM, respectively.

`COc1ccc(NC(=O)N2CCN(C(c3ccccc3)c3ccccc3)CC2)cc1`: the Activity in experiment [1] was determined as 89%; in experiment [2], 86%.

As for `O=C(N1CCN(C(c2ccccc2)c2ccccc2)CC1)n1nnc2cccnc21`, the IC50 on Monoglyceride lipase (read-out: IC50) is 0.0017 µM; in experiment [3] (read-out: IC50), 0.971 µM; in experiment [3] (read-out: pIC50 (converted)), 0.977 µM.

Consider `CCOC(=O)N1CCN(C(=O)n2nnc3cccnc32)CC1`, for which the IC50 at Monoglyceride lipase (read-out: IC50) is 1.91 µM; in experiment [3] (read-out: IC50) it was 0.231 µM; in experiment [3] (read-out: pIC50 (converted)), 0.229 µM.

Regarding `O=C(OC(C(F)(F)F)C(F)(F)F)N1CCN(Cc2cccc(Oc3ccccc3)c2)CC1`, at Monoglyceride lipase (read-out: IC50), the IC50 was 0.074 µM. Besides, in experiment [1], the Activity is 76%.

For `O=C(N1CCN(c2ccccc2)CC1)n1cncn1`, the IC50 on Monoglyceride lipase (read-out: IC50) is 0.132 µM; in experiment [3] (read-out: IC50) it was 0.006 µM; in experiment [3] (read-out: pIC50 (converted)), 0.00603 µM.

As for `O=C(N1CCN(Cc2ccc(Oc3ccccc3)cc2)CC1)n1nnc2ccccc21`, the IC50 on Monoglyceride lipase (read-out: IC50) was 0.07 µM; in experiment [3] (read-out: IC50), 0.708 µM; in experiment [3] (read-out: pIC50 (converted)), 0.708 µM.

In the case of `O=C(N1CCC(C(c2ccc3c(c2)OCO3)c2ccc3c(c2)OCO3)CC1)n1cncn1`, in the experiment filed under Homo sapiens, the Ratio IC50 was over 13000. Further, the IC50 at Monoglyceride lipase (read-out: IC50) was 0.0004 µM; in experiment [3] (read-out: IC50), 4.8 µM; in experiment [3] (read-out: pIC50 (converted)), 4.79 µM.
